# Screens as filed in PubChem BioAssay.
# UPR CHOP act – activators of apoptotic CHOP UPR arm, primary screen, cell-based, CHO-CHOP luciferase reporter, luminescence, uHTS; UPR activation; percent of tunicamycin response over DMSO baseline; activation, % at 10 µM; actives 0.34% (n = 330,000);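 active = at 10 µM dose, activation of 40% or more, normalized to positive control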;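 also: 100% = tunicamycin at 10 µg/mL and 0% = DMSO alone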
#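 Evaluation: % reporter activation, DMSO baseline versus tunicamycin full activation; System: CHO-CHOP luciferase reporter cell line; Input: 500 cells/well; Incubation: 6 h compound treatment, 37 °C; Measured by: Steady-Glo luciferase luminescence; Dosing: one dose, 10 µM in 0.5% DMSO; Buffer or medium: F12 medium, 10% FBS; Benchmarks: positive tunicamycin 10 µg/mL, negative DMSO alone.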
# UPR XBP1 act – activators of adaptive XBP1 UPR arm, primary screen, cell-based, CHO-XBP1 luciferase reporter, luminescence, uHTS | activation, % at 20 µM | IRE1-XBP1 UPR activation; percent of tunicamycin response, DMSO as zero | actives 0.33% (n = 330,000) | AID 463104, 2010;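 active = versus positive control, 20 µM dose yields 30% or more activation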;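 also: 100% = tunicamycin at 10 µg/mL and 0% = DMSO only wells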
#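 assay system = CHO-XBP1 luciferase reporter cells | amount = 1000 cells/well | buffer or medium = F12 plus 10% FBS | compound dosing = single point, 20 µM final compound, 1% DMSO | incubation = 16-18 h cell attachment at 37 °C, then 6 h compound exposure | detection = Steady-Glo luminescence read | controls = tunicamycin 10 µg/mL and vehicle-only wells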
# 697 NFkB inh – inhibitors of PMA/ionomycin-induced NF-kB reporter, 697 cells, primary screen, B-cell NF-kB inhibitor project, cell-based, luminescence, uHTS; 697 B-cell NF-kB luciferase reporter, 16 h; inhibition, % at 4 µM; actives 0.33% (n = 330,000); AID 435022, 2010; in the data active = inhibition above about 35%
# Gli-Sufu antag – Gli-Sufu pathway antagonists, primary screen, luciferase luminescence, Sufu-KO-LIGHT cells, uHTS | Sufu-KO-LIGHT fibroblasts, Gli luciferase reporter luminescence | inhibition, % at 5 µM | actives 0.74% (n = 340,000);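 active = inhibition above about 55%, limit read from the data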;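 also: 0% = DMSO-treated cells and 100% = wells with medium but no cells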
# Jurkat NFkB inh – inhibitors of induced NF-kB luciferase reporter, primary screen, TCR NF-kB activation inhibitor project, cell-based, luminescence, uHTS; Jurkat, PMA/ionomycin-induced NF-kB luciferase reporter; inhibition, % at 4 µM; actives 0.53% (n = 330,000); AID 435003, 2010; in the data active = inhibition above about 50%
# CHOP inh – inhibitors of CHOP promoter induction, primary screen, cell-based, unfolded protein response, luciferase reporter | AID 2732, 2010 | CHO-K1 CHOP-promoter luciferase, tunicamycin-induced, 15-18 h | actives 3.8% (n = 220,000) | inhibition, % at 10 µM;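 active = compounds that reduced the stress-induced luciferase reporter signal by more than about 70% of percent inhibition, limit read from the data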;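 also: 0% = tunicamycin plus vehicle and 100% = wells without tunicamycin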
# Jurkat NFkB conf – PMA/ionomycin-induced NF-kB reporter inhibitors, Jurkat retest, confirmation, T-cell NF-kB inhibitor project, cell-based, luminescence, single concentration. shares compounds with Jurkat NFkB inh. Jurkat NF-kB luciferase, 16 h. inhibition, % at 4 µM. actives 27% (n = 2,700). AID 435020, 2010;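 active = inhibition reaching about 45% at 4 µM in either replicate, limit read from the data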;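 also: plate controls were PMA/ionomycin stimulated DMSO wells for no effect and unstimulated DMSO wells for full effect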
# 697 NFkB conf – PMA/ionomycin-induced NF-kB reporter inhibitors, 697 retest, confirmation, B-cell NF-kB inhibitor project, cell-based, luminescence, single concentration | AID 449746, 2010 | actives 35% (n = 2,000) | shares compounds with 697 NFkB inh | inhibition, % at 4 µM | 697 B-cell NF-kB luciferase, 16 h; in the data active = inhibition mostly above about 28%, no sharp cut-off; inactive = mostly below about 22%
# CHOP UPR conf – activators of apoptotic CHOP UPR arm, confirmation, cell-based, CHO-CHOP luciferase reporter, single concentration; shares compounds with UPR CHOP act; CHO-CHOP cells, CHOP-luciferase reporter luminescence; percent of tunicamycin response, DMSO as zero; activation, % at 10 µM; actives 64% (n = 1,000); AID 463112, 2010; in the data active = activation above about 33%;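 also: 0% = DMSO wells and 100% = tunicamycin 10 µg/mL wells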
# XBP1 UPR conf – IRE1-XBP1 UPR arm activators, confirmation, cell-based, CHO-XBP1 luciferase reporter, luminescence, single concentration. shares compounds with UPR XBP1 act. activation, % at 20 µM. actives 63% (n = 1,000). AID 485299, 2010;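 active = reporter signal at least 30% of the positive control's activation in two or more of four replicate wells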;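 also: plate controls were DMSO negative control for no effect and tunicamycin 10 µg/mL positive control for full effect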
# * hit, by the source's call; i = inactive; . = not tested or not shown. Rows were chosen to be rich in hits. Some 3.9% of all compounds tested hit in one or more screens of this group.
SMILES,UPR CHOP act,UPR XBP1 act,697 NFkB inh,Gli-Sufu antag,Jurkat NFkB inh,CHOP inh,Jurkat NFkB conf,CHOP UPR conf,others
Oc1ccc2ccccc2c1N=Nc1ccccn1,48*,-4,-9,55,62*,69,52*,37*,
Cn1c(-c2ccccc2F)cc2onc(-c3ccccc3)c2c1=O,0,-2,-349,-57,-232,.,-98,.,697 NFkB conf=-403
COc1cc(/C=C/C(=O)c2ccc([N+](=O)[O-])o2)ccc1O,94*,-6,-44,-3,71*,.,47*,-6,
CCc1ccc(N=Nc2ccc(O)c3[nH]cnc23)cc1,12,13,-61,9,-50,.,.,.,
Cc1ccc(OCCn2cc(C(=S)N3CCCC3)c3ccccc32)cc1C,0,1,i,0,-58,44,.,.,697 NFkB conf=7
Cc1cc(N/N=C\c2ccccc2)nc(-c2ccccc2O)n1,3,0,1,-25,-25,58,.,.,
CSCC[C@H](N)C(=O)NC[C@H]1CC[C@H](C(=O)N[C@@H](Cc2ccccc2)C(=O)O)CC1,-1,1,-8,9,-1,.,.,.,
O=C(c1ccc(Cn2cc(Br)cn2)cc1)N1N=C(C(F)F)CC1(O)C(F)F (stereo not drawn),0,-4,2,-4,6,37,.,.,
O=c1c2[nH]cnc2n(-c2cccc(F)c2)c(=O)n1Cc1ccccc1,2,0,10,7,4,.,.,.,
COc1ccc(N2CCN(C(=O)c3cccc(S(=O)(=O)N4CCc5ccccc54)c3)CC2)cc1,0,-2,7,13,-6,.,.,.,
COc1cccc(N=Nc2ccc3cccnc3c2O)c1,127*,4,-124,-5,95*,.,20,86*,
CC1=Nc2ccccc2/C1=C\c1sc(Nc2ccc(C)cc2)nc1O,4,33*,-22,35,53*,-33,61*,.,XBP1 UPR conf=40*
COc1cc(C(C(=O)NCC2CCCO2)N(C(=O)Cn2nnc3ccccc32)c2ccc(C(C)=O)cc2)ccc1O (stereo not drawn),0,-5,10,-6,-45,.,.,.,
CCn1c(=O)c2sccc2n(Cc2cccc(C)c2)c1=O,2,0,-77,4,-38,.,.,.,
CCOc1ccc2nc3cc(NCc4ccc(OC)cc4)ccc3c(N)c2c1,71*,4,-29,64*,100*,.,15,1,
COc1ccc(N=Nc2ccc(O)c3ncccc23)cc1,153*,11,-122,61*,74*,61,-14,148*,
COc1cccc(N=Nc2ccc(O)c3ncccc23)c1,107*,7,-79,68*,70*,.,15,86*,
C#CCOCCOCCOCCNc1nc(N2CCN(C(=O)CCCCCCCCCCNC(=O)[C@H](CCCCN)n3cc(C[C@@H](C)CC)nn3)CC2)nc(N2CCN(C(=O)CCCCCCCCCCNC(=O)[C@@H]([C@H](C)O)n3cc(C)nn3)CC2)n1,29,40*,-41,11,91*,.,0,.,XBP1 UPR conf=1
Cc1ccc(S(=O)(=O)Nc2cccc3ncccc23)s1,219*,-6,-156,85*,83*,.,21,10,
COC(=O)CC1COc2ccccc2N1C(=O)/C=C/c1ccccc1 (stereo not drawn),1,3,1,9,3,.,.,.,
O=C(N/N=C/c1ccccn1)c1ccc(Cl)c(Cl)c1,208*,1,3,.,70*,.,-2,233*,
C=CCN=C1S/C(=C/c2ccc([N+](=O)[O-])cc2)C(=O)N1CC=C,0,3,10,0,16,-11,.,.,
c1ccc(CSC2=NNC(c3ccccn3)S2)cc1 (stereo not drawn),240*,10,-19,3,71*,17,1,313*,
CC(NC(=O)c1ccccc1Cl)C(=O)OCc1cn2cc(Cl)ccc2n1 (stereo not drawn),-1,-1,-18,-7,-14,.,.,.,
COc1cc(/C=C2\CC(C(C)(C)C)C/C(=C\c3cc(OC)c(OC)c(OC)c3)C2=O)cc(OC)c1OC (stereo not drawn),126*,43*,-222,16,90*,.,-14,112*,XBP1 UPR conf=41*
SMILES,UPR CHOP act,UPR XBP1 act,697 NFkB inh,Gli-Sufu antag,Jurkat NFkB inh,CHOP inh,Jurkat NFkB conf,CHOP UPR conf,others
CC(C)(C)c1ccc(Oc2ccc(NC(=O)c3ccco3)cn2)cc1,43*,11,-143,16,53*,15,40,-2,
N#Cc1ccc(CC(=O)c2ccccc2)[nH]c1=O,.,.,.,3,.,.,.,.,
O=C(O)C(c1ccccc1)N1C(=O)/C(=C/c2cccs2)SC1=S (stereo not drawn),-2,-1,3,1,4,6,.,.,
COc1ccccc1CNC(=O)c1cccc(-c2ccc(C)c3ccccc23)n1,0,-1,-13,.,61*,46,22,.,
CC1(C)N=C(N)N=C(N)N1c1ccccc1,-2,0,-44,5,22,-7,.,.,
C/C(=N\NC(=O)c1ccc(Cl)cc1)c1ccccn1,407*,2,-123,80*,98*,.,-1,403*,
CCc1c(C2(O)CCCCC2)[nH]c2cnccc12,0,-2,4,-10,-9,.,.,.,
COc1cc(SC)ccc1C(=O)Nc1ccc2c(c1)OCCO2,3,-3,-276,-127,-154,32,-108,.,697 NFkB conf=-231
Clc1ccc(-c2cnn3c(-c4ccncc4)ccnc23)cc1,-3,1,-376,-83,-159,62,-89,.,697 NFkB conf=-300
CC1(C)Cc2c(sc(NC(=O)COc3cccc4ccccc34)c2C#N)C(C)(C)N1,54*,25,-17,2,87*,17,62*,19,
Cc1cccc(NS(=O)(=O)c2ccc(C)c(C(=O)NNC(=O)c3csc(N4CCOCC4)n3)c2)c1,.,.,.,-5,.,.,.,.,
